ChEMBL document CHEMBL1681735, “One step synthesis of 2-hydroxymethylisoflavone and their osteogenic activity” (2011)
Calls of active or inactive are those of the source. The rule behind the calls is not given here.

Tests used:
[1] = tested on: Calvarial cell; test: Induction of osteoblast differentiation in rat Calvarial cells assessed as increase in alkaline phosphatase activity at 10^-12 to 10^-6 M by spectrophotometry; assay type: functional, cell-based
Procedure, shortened: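 Rat calvarial osteoblasts trypsinized at 70–80% confluence (0.02% trypsin-EDTA). 2 × 10³ cells seeded in α-MEM with 10% FBS plus 50 µg/ml ascorbate and 10 mM glycerophosphate. Exposed to 10^-12 to 10^-6 M for 48 h; isoformononetin 10^-8 M as positive control. Total ALP read at 405 nm with PNPP 10 mmol/L in diethanolamine buffer (1 mol/L, pH 9.8), 0.5 mmol/L MgCl₂. Mean SEM, n = 6.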

[2] = tested on: Calvarial cell; test: (§1) Induction of osteogenic activity in rat Calvarial cells assessed as fold increase in Runx-2 gene expression after 48 hrs by qPCR relative to untreated control; assay type: functional
Procedure, shortened: (§2)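 Osteoblasts cultured with or without compound for 48 h, then qPCR. Cycling: 95 °C 5 min, then 40 cycles of 94 °C 2 min, 62 °C 30 s annealing/extension and 72 °C 30 s. Normalized to GAPDH. Compared with vehicle-treated cells; mean SEM, n = 3.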

[3] = (§3) Induction of osteogenic activity in rat Calvarial cells assessed as fold increase in BMP-2 gene expression after 48 hrs by qPCR relative to untreated control; assay type: functional, Calvarial cell; procedure, shortened: as §2
[4] = tested on: Calvarial cell; test: (§4) Induction of osteogenic activity in rat Calvarial cells assessed as fold increase in OCN gene expression after 48 hrs by qPCR relative to untreated control; assay type: functional; procedure, shortened: as §2
[5] = as §1; assay type: functional, Calvarial cell; procedure, shortened: as §2
[6] = as §4; assay type: functional, Calvarial cell; procedure, shortened: as §2
[7] = tested on: Calvarial cell; test: as §3; assay type: functional; procedure, shortened: as §2

Row | Structure (SMILES) | Activity [1] | Activity [2] | fold change (FC) [3] | Activity [4] | fold change (FC) [5] | fold change (FC) [6] | Activity [7]
1 | O=c1c(-c2ccccc2)c(CO)oc2ccccc12 | Active | inactive | 2.5 | inactive |  |  | 
2 | COc1ccc(-c2c(CO)oc3ccccc3c2=O)c(O)c1 | Active |  | 2 |  | 8 | 2 | 
3 | COc1ccc(-c2c(CO)oc3cc(O)ccc3c2=O)cc1 | Active | inactive |  | inactive |  |  | inactive
4 | O=c1c(-c2ccccc2)c(CO)oc2cc(O)ccc12 | Active |  |  | inactive | 6.5 |  | inactive
